Laboratory results taken from ChEMBL document CHEMBL1212817, “Design and synthesis of C-2 substituted thiazolo and dihydrothiazolo ring-fused 2-pyridones: pilicides with increased antivirulence activity” (J Med Chem, 2010).

Legend:
[1] = target: T1, Chaperone protein PapD (Escherichia coli, UniProt P15319); assay: Inhibition of Escherichia coli UTI89 PapD chaperon assessed as inhibition of biofilm formation
T1 sequence (P15319 whole entry): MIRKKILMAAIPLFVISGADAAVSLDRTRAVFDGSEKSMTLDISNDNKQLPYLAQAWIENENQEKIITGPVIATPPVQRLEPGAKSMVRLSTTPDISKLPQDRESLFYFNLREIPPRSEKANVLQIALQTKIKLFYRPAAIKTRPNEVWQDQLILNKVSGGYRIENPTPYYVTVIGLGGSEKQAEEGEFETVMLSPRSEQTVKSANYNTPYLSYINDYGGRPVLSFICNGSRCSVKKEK
In short: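 Pilus-dependent biofilm assay with whole E. coli UTI89 grown on polyvinylchloride in the presence of pilicide; biofilm amount taken as readout of piliation block. IC50 calculated from 16-32 data points at every concentration.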

[2] = tested on: Escherichia coli; assay: Antibacterial activity against Escherichia coli UTI89 assessed as number of wells with agglutination by hemagglutinination assay; assay type: functional
In short: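 UTI89 grown with pilicide at 250 μM; culture piliation then scored by hemagglutination titer, expressed as number of wells with agglutination (2ⁿ); value is the average of duplicate runs.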

IC50 [1] | Compound | Activity [2]
Not Active | O=C(c1ccccc1)c1sc2c(C3CC3)c(Cc3cccc4ccccc34)cc(=O)n2c1C(=O)O | 
 | O=C(O)c1c(Cc2ccccc2)sc2c(C3CC3)c(Cc3cccc4ccccc34)cc(=O)n12 | 3
Not Active | COc1ccc(-c2sc3c(C4CC4)c(Cc4cccc5ccccc45)cc(=O)n3c2C(=O)O)cc1 | 
 | O=C(O)c1c(-c2ccccc2)sc2c(C3CC3)c(Cc3cccc4ccccc34)cc(=O)n12 | 4.5
 | Cc1cccc(-c2sc3c(C4CC4)c(Cc4cccc5ccccc45)cc(=O)n3c2C(=O)O)c1 | 3
 | O=C(O)c1c(-c2ccsc2)sc2c(C3CC3)c(Cc3cccc4ccccc34)cc(=O)n12 | 3.5
Not Active | O=C(O)c1c(-c2ccc3[nH]ccc3c2)sc2c(C3CC3)c(Cc3cccc4ccccc34)cc(=O)n12 | 
